Measurements from paper PMC4021529 (British Journal of Cancer, 2014).
Values joined by “and” are separate entries in the source; they are usually repeats but may differ in a detail not shown here. Identical values can stand only once.

Tests used:
[1] = QTcF interval, triplicate 12-lead ECG; format: in vivo, human; settings: for maximal mean change (±s.d.) from baseline in QTcF: 2 h post-administration, first two courses
[2] = Phase I 3+3 dose escalation: MTD and dose-limiting toxicities; format: in vivo, human; settings: for maximum tolerated dose (MTD): Asian patients
Procedure, shortened: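 Open-label 3+3 escalation run separately for each schedule. Test compound given as a 2-h IV infusion every 3 weeks: A on day 1 (100, 200, 250, 300 mg, up to 400), B on days 1 and 8 (50, 100, 150, 200 mg, up to 250). MTD was the highest dose with DLT in ≤1 of 6 patients in course 1. Graded by CTCAE v3.0. Up to 18 patients treated at the MTD.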

With `CC[C@@H]1C(=O)N(C)c2cnc(Nc3ccc(C(=O)N[C@H]4CC[C@H](N5CCN(CC6CC6)CC5)CC4)cc3OC)nc2N1C(C)C` [volasertib] the “QTcF at 8-h post-dose assessment” value ([1]; first course) was “returned to baseline levels”, the “clinically relevant cardiac AEs related to a prolonged QT interval” value ([1]; in vivo) was “No related clinically relevant cardiac AEs” and the “maximal mean change (±s.d.) from baseline in QTcF” value ([1]; schedule A, 300 mg) was 21.0 (±10.6) ms. The “maximal mean change (±s.d.) from baseline in QTcF” value ([1]; schedule B, 150 mg) was 14.9 (±11.7) ms, the “time of occurrence of DLTs” value ([2]; both schedules) was 8–15 treatment days and the “patients with DLTs during course 1” value ([2]; expansion cohort schedule A, 300 mg) was “Four patients”. The “patients with DLTs” value ([2]; expansion cohort schedule B, 150 mg) was “None”, the “patients with thrombocytopenia (grade 4) as DLT in first course” value ([2]; schedule A, 300 mg (MTD)) was “Two patients” and the “patients with a DLT related to neutropenia” value ([2]; schedule A, 300 mg (MTD), 17 patients) was “Four patients”. For the same compound, the “DLTs during course 1” value ([2]; schedule A, 300 mg (n=6), dose escalation) was “No DLTs”, the “duration of febrile neutropenia reported as DLT” value ([2]; schedule A, 300 mg, two patients) was 3 days and 4 days and the “patients with DLTs in first treatment course” value ([2]; schedule A, 350 mg (n=3)) was “All three patients”. For the same compound, the “maximum tolerated dose (MTD)” value ([2]; schedule A: 2-h i.v. infusion day 1 every 3 weeks) was 300 mg, the “DLTs of thrombocytopenia (grade 4)” value ([2]; schedule B) was “no DLTs” and the “patients with DLTs in first treatment course” value ([2]; schedule B, 200 mg (n=3)) was “two out of three patients”. For the same compound, the “maximum tolerated dose (MTD)” value ([2]; schedule B: 2-h i.v. infusion days 1 and 8 every 3 weeks) was 150 mg and the “DLTs after intra-individual dose escalation from MTD to a higher dose” value ([2]; up to 350 mg (schedule A, 3 patients) and 200 mg (schedule B, 1 patient)) was “No DLTs”.
